The values that follow come from ChEMBL document CHEMBL3994606, “Ring-opened tetrahydro-γ-carbolines display cytotoxicity and selectivity with histone deacetylase isoforms” (Eur J Med Chem, 2017).

pIC50: −log10 of the molar value. Activity calls are given as the source filed them. No cut-off for these calls is given here. Some results are limits rather than exact numbers.

Experiment [1] deals with HCT-116. In words: Antiproliferative activity against human HCT116 cells after 48 hrs by SRB assay. The class given is functional. The note with it: HCT-116, 48 h. In a few lines:
(§1)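 Cells seeded at 3-5 x 10³ cells/well. A T0 plate was fixed with 10% TCA at drug addition, and the rest were incubated 48 h with compound or DMSO, then TCA-fixed and stained with 0.4% SRB in 1% AcOH. Dye was extracted with 10 mM trizma base and read at 515 nm.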
For orientation: The SRB assay estimates cell density from bound dye.

Another experiment deals with PC-3. Briefly: Antiproliferative activity against human PC3 cells after 48 hrs by SRB assay. The format is functional. The settings on record: PC-3, 48 h. In a few lines: as §1
The next experiment deals with A549. In words: Antiproliferative activity against human A549 cells after 48 hrs by SRB assay. The format is functional. The note with it: A549, 48 h. In a few lines:
as §1

Experiment [2] concerns HCT-116. Briefly: Cell cycle arrest in human HCT116 cells assessed as accumulation at sub-G1 phase at 5 uM after 48 hrs by propidium iodide staining-based flow cytometric method. The class given is functional. In a few lines:
(§2)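 HCT116 cells treated 48 h, then fixed overnight in 75% EtOH at -20 °C and washed in cold PBS. They were incubated 30 min at room temperature in 0.1 M phosphate-citric acid buffer (pH 7.8) and stained with propidium iodide buffer containing 0.1% Triton X-100 and RNase A. The sub-G1 fraction was measured by flow cytometry.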

The test system of experiment [3] is HCT-116. Briefly: Induction of apoptosis in human HCT116 cells assessed as increase in cleaved PARP levels at 1.25 to 2.5 uM after 48 hrs Western blot method. The class given is functional, cell-based.
The subject of experiment [4] is HCT-116. In words: Induction of apoptosis in human HCT116 cells assessed as increase in cleaved caspase 3 levels at 1.25 to 2.5 uM after 48 hrs Western blot method. The format is functional, cell-based. On the technique in general: In western blotting, separated proteins are transferred to a membrane and probed.
Experiment [5] has as its system HCT-116. In words: Anticlonogenic activity against human HCT116 cells after 24 hrs by crystal violet staining-based assay. The format is functional, cell-based. In a few lines:
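Cells exposed to a range of concentrations or DMSO vehicle for 24 h, washed, trypsinized and replated at 500 cells/well; after 14 days colonies were fixed and stained with 0.5% crystal violet in 70% EtOH. Colonies of more than 50 cells were counted, and survival fraction was taken relative to DMSO control.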

In a further experiment the target is Histone deacetylase 1 (Homo sapiens, UniProt Q13547). In words: Inhibition of full length human recombinant C-terminal FLAG-His-tagged HDAC1 expressed in Sf21 cells using RHKK(Ac) as substrate after 60 mins by fluorimetric method.
Chain of Histone deacetylase 1 (Q13547 whole entry): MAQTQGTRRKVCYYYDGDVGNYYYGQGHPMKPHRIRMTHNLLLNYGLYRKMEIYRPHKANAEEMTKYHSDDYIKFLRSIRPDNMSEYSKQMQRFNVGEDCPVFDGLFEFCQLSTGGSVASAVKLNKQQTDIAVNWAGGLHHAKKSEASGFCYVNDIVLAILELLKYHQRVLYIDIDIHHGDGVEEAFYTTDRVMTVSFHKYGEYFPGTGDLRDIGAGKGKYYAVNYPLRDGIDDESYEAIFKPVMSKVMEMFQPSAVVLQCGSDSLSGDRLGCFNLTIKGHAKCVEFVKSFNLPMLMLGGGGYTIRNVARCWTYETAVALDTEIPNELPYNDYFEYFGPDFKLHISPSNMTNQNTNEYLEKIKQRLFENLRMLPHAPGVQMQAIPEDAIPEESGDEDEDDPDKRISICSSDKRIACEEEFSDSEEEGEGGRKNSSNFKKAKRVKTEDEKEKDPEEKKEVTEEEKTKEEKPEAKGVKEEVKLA
In the next experiment the target is Histone deacetylase 2 (Homo sapiens, UniProt Q92769). In words: Inhibition of full length human recombinant C-terminal GST-tagged HDAC2 expressed in insect cells using RHKK(Ac) as substrate after 60 mins by fluorimetric method.
Chain of Histone deacetylase 2 (Q92769 whole entry): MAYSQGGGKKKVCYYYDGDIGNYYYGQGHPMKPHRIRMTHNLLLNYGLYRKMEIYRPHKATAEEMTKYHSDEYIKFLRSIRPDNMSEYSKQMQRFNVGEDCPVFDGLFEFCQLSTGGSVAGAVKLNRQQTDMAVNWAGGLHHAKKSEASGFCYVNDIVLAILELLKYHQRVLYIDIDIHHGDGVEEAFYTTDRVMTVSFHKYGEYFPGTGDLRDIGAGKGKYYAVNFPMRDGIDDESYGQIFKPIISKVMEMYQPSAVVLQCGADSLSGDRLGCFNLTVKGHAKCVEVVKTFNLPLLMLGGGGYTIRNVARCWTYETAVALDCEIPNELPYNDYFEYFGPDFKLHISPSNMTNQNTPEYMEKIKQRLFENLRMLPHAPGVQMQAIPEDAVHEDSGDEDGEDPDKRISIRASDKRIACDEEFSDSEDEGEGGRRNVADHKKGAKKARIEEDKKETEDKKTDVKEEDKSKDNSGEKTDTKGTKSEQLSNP
In experiment [6] the target is T1, Protein deacetylase HDAC6 (Homo sapiens, UniProt Q9UBN7).
T1 sequence (Q9UBN7 whole entry): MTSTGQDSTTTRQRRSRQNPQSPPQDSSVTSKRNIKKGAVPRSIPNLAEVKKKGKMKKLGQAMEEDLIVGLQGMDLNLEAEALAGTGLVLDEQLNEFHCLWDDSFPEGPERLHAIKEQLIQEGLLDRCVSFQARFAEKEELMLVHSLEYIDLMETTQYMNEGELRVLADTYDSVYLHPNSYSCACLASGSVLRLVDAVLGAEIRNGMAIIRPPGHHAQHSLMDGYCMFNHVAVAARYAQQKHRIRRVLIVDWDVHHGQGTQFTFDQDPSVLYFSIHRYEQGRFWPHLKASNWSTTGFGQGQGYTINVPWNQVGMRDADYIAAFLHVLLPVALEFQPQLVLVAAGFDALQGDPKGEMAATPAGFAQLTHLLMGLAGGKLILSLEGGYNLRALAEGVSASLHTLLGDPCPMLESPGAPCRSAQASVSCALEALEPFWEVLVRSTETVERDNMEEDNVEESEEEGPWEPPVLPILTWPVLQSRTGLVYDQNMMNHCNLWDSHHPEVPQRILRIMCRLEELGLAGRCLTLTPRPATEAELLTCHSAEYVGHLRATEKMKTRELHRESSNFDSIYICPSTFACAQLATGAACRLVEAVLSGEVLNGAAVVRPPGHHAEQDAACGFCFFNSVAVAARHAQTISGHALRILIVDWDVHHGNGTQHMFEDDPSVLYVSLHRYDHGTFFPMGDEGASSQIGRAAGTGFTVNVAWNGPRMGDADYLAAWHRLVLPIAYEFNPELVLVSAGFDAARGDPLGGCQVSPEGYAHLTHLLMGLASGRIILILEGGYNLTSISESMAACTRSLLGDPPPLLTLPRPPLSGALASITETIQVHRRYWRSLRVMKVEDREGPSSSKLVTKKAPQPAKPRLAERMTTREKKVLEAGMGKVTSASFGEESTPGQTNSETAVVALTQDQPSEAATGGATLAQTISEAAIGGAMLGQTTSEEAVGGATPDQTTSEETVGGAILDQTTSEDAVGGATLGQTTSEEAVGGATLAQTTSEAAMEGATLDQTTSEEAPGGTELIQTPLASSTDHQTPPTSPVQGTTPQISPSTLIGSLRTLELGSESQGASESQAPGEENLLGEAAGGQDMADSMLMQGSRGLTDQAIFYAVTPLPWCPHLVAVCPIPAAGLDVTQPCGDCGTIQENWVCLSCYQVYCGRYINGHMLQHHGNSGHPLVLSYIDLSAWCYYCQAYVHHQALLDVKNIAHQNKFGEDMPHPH
In words: Inhibition of full length human recombinant N-terminal GST-tagged HDAC6 expressed in Sf9 cells using RHKK(Ac) as substrate after 90 mins by fluorimetric method.

For experiment [7], the species on record is Homo sapiens. Briefly: Selectivity ratio of IC50 for full length human recombinant C-terminal FLAG-His-tagged HDAC1 to IC50 for full length human recombinant N-terminal GST-tagged HDAC6.
The species named for experiment [8] is Homo sapiens. In words: Selectivity ratio of IC50 for full length human recombinant C-terminal GST-tagged HDAC2 to IC50 for full length human recombinant N-terminal GST-tagged HDAC6.
Experiment [9] has as its target T2, Protein deacetylase HDAC6 (Homo sapiens) (UniProt Q9UBN7).
T2 sequence (whole entry): T1 sequence (Q9UBN7 whole entry)
In words: Inhibition of HDAC6 in human HCT116 cells assessed as upregulation of acetylated tubulin levels at 2.5 uM after 6 hrs by Western blot method. The class given is cell-based. In a few lines:
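HCT116 cells treated 6 h with compound, then lysates probed by western blot for acetyl-tubulin, with ECL detection.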

For experiment [10], the species on record is Homo sapiens. Briefly: Inhibition of class 1 HDAC in human HCT116 cells assessed as upregulation of acetylated histone H3 levels at 2.5 uM after 6 hrs by Western blot method. The class given is cell-based.
In experiment [11] the test system is HCT-116. Briefly: Cell cycle arrest in human HCT116 cells assessed as accumulation at sub-G1 phase after 48 hrs by propidium iodide staining-based flow cytometric method. The format is functional. In a few lines:
as §2
In general terms: Flow cytometry measures light scatter and fluorescence of single cells or particles in a stream.

`CN1CCc2c(c3ccccc3n2Cc2ccc(C(=O)NO)cc2)C1` [TUBASTATIN A]: the 50% growth inhibitory concentration (GI50) in the experiment on HCT-116 [1], with PC-3 and in the experiment on A549 was above 5000 nM in each case. Also, in the experiment on HCT-116 [2], the outcome was Active. In addition, the result in the experiment on HCT-116 [3] and with HCT-116 [4] was inactive.

As to `Cc1c(CN(C)C)c2ccccc2n1S(=O)(=O)c1ccc(/C=C/C(=O)NO)cc1`, the GI50 (usually the concentration at which growth is held to half of that of the control) in the experiment with HCT-116 [1] was 550 nM; in the experiment on PC-3, 700 nM; with A549, 1560 nM. Also, the Activity result in the experiment with HCT-116 [5] and in the experiment on HCT-116 [11] was “Dose-dependent effect” each time. Besides, the negative logarithm of the IC50 (pIC50) (in general, −log10 of the IC50, conventionally taken in molar units) at Histone deacetylase 1 is 5.40; at Histone deacetylase 2, 5.90; in experiment [6], 7.20. The Ratio IC50 in the experiment listed under Homo sapiens [7] amounted to 63; in the experiment listed under Homo sapiens [8], 20. Besides, in experiment [9], the “Acetylated tubulin upregulation (qualitative)” value is “Active”. Also, the “Acetylated histone H3 upregulation (qualitative)” value in the experiment listed under Homo sapiens [10] is “inactive”. Besides, the outcome in the experiment on HCT-116 [3] and in the experiment on HCT-116 [4] was Active.
